Source: article PMC3961502 (The Journal of investigative dermatology, 2013)

Columns and labels:
Assay type in all cases: cell-based, human
[1] = tested on: AHDF; assay: cell morphology by phase contrast microscopy under nutrient deprivation; conditions: AHDF in HBSS 3 days; 1 nM PDGF, 10 µM P12
[2] = tested on: AHDF; assay: TUNEL apoptosis assay under nutrient deprivation; conditions: AHDF in HBSS, 3 days of starvation; 1 nM PDGF, 10 µM P12; >800 cells counted, n=6, mean
[3] = tested on: PDGFR-β; assay: PDGFR signaling by Western blot; conditions: AHDF preincubated 1 h with 80 µM dynasore, 1 nM PDGF-BB in HBSS (Figure S9)
How it was run: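 AHDF primary dermal fibroblasts (passage 8–12, grown in DMEM/10% FBS) were stimulated with 1 nM PDGF-BB ± 10 µM peptide in HBSS. Cells were lysed in Tris pH 7.5 buffer with phosphatase and protease inhibitors, sonicated and boiled. Equal protein was run on 10% SDS-PAGE and blotted to nitrocellulose, blocked in 2% BSA/TBST, and probed overnight at 4°C. Detection used HRP-secondary chemiluminescence, with signal intensity quantified.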

[4] = tested on: MCF-7 cells expressing GFP-PDGFR-β; assay: PDGFR-GFP / TR-dextran co-localization; conditions: MCF-7 pre-incubated with 80 µM dynasore 1 h, then 1 nM PDGF-BB
How it was run: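 MCF-7 cells expressing GFP-PDGFR-β were pre-incubated 1 h with 80 µM dynasore in serum-free DMEM. They then received TR-dextran plus 1 nM PDGF-BB ± 10 µM peptide in HBSS for 15 min and were imaged by confocal microscopy. Both channel thresholds were set at 70, and >100 cells were scored per condition. Co-localization index = yellow pixels / (yellow + green pixels).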

PDGF-BB: platelet-derived growth factor BB, purchased from Invitrogen
cell morphology [1]: rounded or shriveled
apoptosis, %TUNEL+ (TUNEL positive/DAPI positive) [2]: 30%

O=C(N/N=C/c1ccc(O)c(O)c1)c1cc2ccccc2cc1O [dynasore]
PDGF-BB stimulated p-Akt signal in the presence of dynasore [3]: inhibition
PDGF-BB-stimulated internalization of PDGFR-GFP under dynamin inhibition [4]: minimal internalization
